In the library only some 1.7% were active in any assay of this set; here they are far more common.
CSN deneddyl inh: inhibitors of human CSN-mediated cullin deneddylation; Q92905; Purified CSN, SCF-Nedd8-OG deneddylation, fluorescence polarization; inhibition, % at 12.5 µM; 0.38% of 360,000 active;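 active = pattern-corrected inhibition above about 35%, with an unprinted fluorescence ratio check between 0.5 and 1.5, limit read from the data, passing the limit was not always enough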;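 also: 0% = enzyme with substrate and 100% = substrate without enzyme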
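Assay system: purified human Csn5 enzyme expressed in HEK293T cells; Input: 0.24 nM Csn5 enzyme, final concentration; Reagent: 10 nM SCFSkp2-Nedd8OG; Compound dosing: 12.5 µM single point; Times: reaction 90 min, room temperature; Technique: fluorescence polarization readout.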
IDE cell inh: inhibits human insulin-degrading enzyme in HEK cells | 0.41% of 320,000 active | inhibition, % at 5.59 µM | FAbetaB cleavage, fluorescence polarization | AID 434962;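 active = percent inhibition above the average of all tested compounds plus 3 SD, set per screening campaign, cut at about 16% in these data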;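 also: IDE supplied by intact live HEK cells; FP after avidin binding of uncleaved biotin substrate so inhibition keeps polarization high; 0% = DMSO wells and 100% = 60 µM reference IDE inhibitor Ii1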
Rpn11 inh: inhibitors of human proteasome Rpn11; O00487; human 26S proteasome, Ub4-pepOG fluorescence polarization; 20S core pre-blocked with epoxomicin; inhibition, % at 20 µM; 0.59% of 360,000 active;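 active = inhibition at 20 µM, scaled to each plate's controls, above about 33%, limit read from the data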
HNF4A DNA FP: change in binding of human HNF4 alpha to DNA; AID 1224865; 0.3% of 360,000 active; HNF4a-FITC DNA binding, fluorescence polarization, 1 h; P41235; activity change, % at 10 µM; in the data active = activity change above about 30%, passing the limit was not always enough
TPT1 inh: inhibitors of Candida albicans tRNA 2'-phosphotransferase TPT1 | inhibition, % at 5 µM | 0.81% of 300,000 active | recombinant caTPT1, FP RNA substrate dephosphorylation;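 active = inhibition above the mean of all tested compounds plus 3 SD, set per screening campaign, cut at about 24% in these data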;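 also: plate controls were DMSO alone for no effect and ferristatin control at 100 nM for full effect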
IDE cell activ: activators of human insulin-degrading enzyme in cells; P14735; HEK cells, FAbeta-B cleavage, fluorescence polarization; 0% vehicle, 100% cell-free pure enzyme wells; activation, % at 5.96 µM; 0.073% of 340,000 active; AID 493087;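 active = activation above the mean of all tested compounds plus 3 SD, set per screening campaign, cut at about 17% in these data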
HNF4A confirm: change in binding of human HNF4 alpha to DNA, retest; HNF4A-FITC DNA binding, fluorescence polarization, 1 h; AID 1224897; shares compounds with HNF4A DNA FP; 99% of 210 active; activity change, % at 12.5 µM; call rule not given here
* hit, by the source's call; . = no result shown.

SMILES	CSN deneddyl inh	IDE cell inh	Rpn11 inh	HNF4A DNA FP	TPT1 inh	IDE cell activ	HNF4A confirm
CCN(C[C@H]1N[C@@](Cc2ccccc2)(C(=O)OC)[C@H]2C(=O)N(C)C(=O)[C@@H]12)C(=O)COc1ccccc1	-2	-2	1	-1	.	4	.
CCS(=O)(=O)N1N=C(c2ccccc2)CC1c1ccc2nccnc2c1 (stereo not given)	19	4	-1	53*	0	-3	75*
S=C1NC[C@H](CC2CCCCC2)N1CCc1cccc2ccccc12	1	-9	3	-5	1	-1	.
CCOC(=O)Cn1c(=NC(=O)C2COc3ccccc3O2)sc2cc(S(N)(=O)=O)ccc21 (stereo not given)	-5	2	-3	2	-3	1	.
Cc1ccc(N2CCN(C(=O)C(=O)c3cccc([N+](=O)[O-])c3)CC2)cc1	-4	.	.	1	.	.	.
Cc1ccc(/C=C2/Sc3ccc(C(=O)NCc4ccccn4)cc3NC2=O)cc1	61*	2	.	72*	21	-6	58*
Cc1nc(CSc2nsc(/C=C/N(C)C)c2C#N)cs1	45*	.	.	70*	.	-7	62*
CN(C)c1ccc(C=C2C=C(c3ccccc3)OC2=O)cc1	19	.	12	55*	.	.	49*
CCSc1ncc(Cl)c(C(=O)Nc2sc3c(c2C(=O)NCc2cccnc2)CCCC3)n1	6	4	.	51*	-2	-1	49*
Cc1[nH]nc(C(F)(F)F)c1N=NN1CCOCC1	-3	.	0	4	.	1	.
COc1cc(/C=C2/C(=O)N(C)C(=S)N2C)ccc1OCc1cccc(F)c1	11	0	.	36*	9	5	50*
O=C(N/N=C/c1cccnc1)c1cccc(NC(=O)c2ccc(Cl)cc2)c1	110*	8	52*	90*	3	-7	173*
CCN(CC)CCn1c(=S)[nH]c2cc(C(=O)NCCc3ccc(OC)c(OC)c3)ccc2c1=O	-1	.	-2	-1	.	.	.
COc1ccc(C2CC=C(C(C)=O)CN2S(=O)(=O)c2ccccc2)cc1 (stereo not given)	-3	.	-23	0	.	.	.
CCN(CC)c1c(C)nc2ccc(C(=O)Nc3cc(-c4ccccc4)ccc3OC)cn12	1	.	3	4	.	.	.
COC(=O)C[C@@H]1C=C[C@@H](NC(C)=O)[C@@H](CO)O1	-5	.	.	4	.	.	.
COc1cc(/C=N/c2oc(C)c(C)c2C#N)cc(Br)c1O	16	4	.	60*	3	1	78*
CC(=O)Nc1ccc(C(=O)N2CCCCC2c2cc(C(=O)N3CCOCC3)no2)cc1 (stereo not given)	-3	.	-5	1	.	.	.
Nc1cc2c(cc1Cl)-c1ccc([N+](=O)[O-])cc1C2=NO	19	.	30	51*	.	-6	52*
CN1C(=O)/C(=C/C=C2\SCCN2C)N(C)C1=S	74	.	.	119*	.	-11	143*
CCN(C(=O)COC(=O)/C(C#N)=C/c1ccc(N(C)C)cc1)C1CCS(=O)(=O)C1 (stereo not given)	10	2	20	46*	.	-2	71*
COCCNC(=O)c1cc(-c2ccccc2)sc1N	29	.	.	55*	.	.	85*
O=C1CC(=O)N(C2CCCCC2)C(=O)N1c1ccccc1S(=O)(=O)Oc1ccccc1	24	.	.	65*	.	.	41*
C=CCN(C(=O)CSc1nnnn1C)c1nc(-c2ccccc2)cs1	1	.	-8	-2	.	-12	.
CC/C(=C\c1oc2cc3ccccc3cc2[n+]1CC)Nc1ccccc1	-2	-2	8	51*	6	1	88*
O=C(NCc1ccccc1Cl)c1csc(COCCO)n1	5	.	8	4	.	.	.
COc1cccc(CN(C)C(=O)C2CCCN(C(=O)c3ccc(Cl)cc3)C2)c1 (stereo not given)	0	.	-6	5	.	.	.
Cc1cc(C(=O)O)ccc1N=Cc1c(O)ccc2ccccc12	10	4	21	46*	2	2	70*
CCCc1nc2c3ccccc3ccn2c1Cc1ccccc1	-3	.	-11	4	.	.	.

Source: PubChem BioAssay
